# Active and inactive are the calls of the source. The rule behind the calls is not given here.
# Experiments:
# [1] = Vasoconstriction of human coronary artery; assay type: functional, tissue-based
# Rattus norvegicus [2] = test: Toxicity in Sprague-Dawley rat assessed as nasal irritation at 75 mg/mL administered intranasally for 7 days; assay type: organism-based; details: in vivo, inhaled_or_intranasal, 168 h
# Summary of the method: (§1)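 Seven-day rat intranasal irritancy study. Dosing at 75 or 175 mg/mL, 12.5 µL/nostril in succinate buffer, giving total doses of 1.875 mg and 4.375 mg. Nasal cavity and respiratory epithelium were examined histologically.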
# Rattus norvegicus [3] = test: Toxicity in Sprague-Dawley rat assessed as nasal irritation at 175 mg/mL administered intranasally for 7 days; assay type: organism-based; details: in vivo, inhaled_or_intranasal, 168 h; summary of the method: as §1
# [4] = target: T1, Calcitonin gene-related peptide type 1 receptor (Homo sapiens, UniProt O60894+Q16602); test: Antagonist activity at human CGRP receptor
# T1 sequence (Q16602 whole entry, one chain of several): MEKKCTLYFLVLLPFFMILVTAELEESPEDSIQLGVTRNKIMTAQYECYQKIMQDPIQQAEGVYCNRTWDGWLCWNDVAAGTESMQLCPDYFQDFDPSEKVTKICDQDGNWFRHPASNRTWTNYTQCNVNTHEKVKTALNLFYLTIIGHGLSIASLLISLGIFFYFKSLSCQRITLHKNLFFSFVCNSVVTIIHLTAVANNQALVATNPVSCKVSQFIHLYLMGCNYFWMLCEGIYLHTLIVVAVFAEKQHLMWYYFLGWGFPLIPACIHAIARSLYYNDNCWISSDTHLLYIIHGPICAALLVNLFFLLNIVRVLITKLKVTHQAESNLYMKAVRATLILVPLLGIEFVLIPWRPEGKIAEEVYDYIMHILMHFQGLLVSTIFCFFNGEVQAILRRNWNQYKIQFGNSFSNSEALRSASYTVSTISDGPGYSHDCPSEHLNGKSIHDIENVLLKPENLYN
# Rattus norvegicus [5] = test: Toxicity in Sprague-Dawley rat assessed as inflammation of olfactory epithelium at 175 mg/mL administered intranasally for 7 days; assay type: organism-based; details: in vivo, inhaled_or_intranasal, 168 h; summary of the method: as §1
# [6] = target: T1, Calcitonin gene-related peptide type 1 receptor; test: (§2) Displacement of [125I]-CGRP from CGRP receptor in human SK-N-MC cell membranes after 2 hrs by scintillation counting analysis
# [7] = target: Calcitonin gene-related peptide type 1 receptor (Homo sapiens) (UniProt Q16602); test: as §2
# Sequence of Calcitonin gene-related peptide type 1 receptor (Homo sapiens) (Q16602 whole entry): as the sequence (Q16602 whole entry, one chain of several) above
# Cytochrome P450 2D6 = Cytochrome P450 2D6 (Homo sapiens, UniProt P10635); test: Inhibition of CYP2D6 (unknown origin) expressed in baculovirus-infected insect cell microsomes assessed as 3-[2-(N,N-diethyl-N-methylamino)ethyl]-7-methoxy-4-methylcoumarin conversion to 3-[2-(N,N-diethylamino)ethyl]-7-hydroxy-4-methylcoumarin after 45 mins by fluorescence assay; assay type: ADME, Microsome
# Sequence of Cytochrome P450 2D6 (P10635 whole entry): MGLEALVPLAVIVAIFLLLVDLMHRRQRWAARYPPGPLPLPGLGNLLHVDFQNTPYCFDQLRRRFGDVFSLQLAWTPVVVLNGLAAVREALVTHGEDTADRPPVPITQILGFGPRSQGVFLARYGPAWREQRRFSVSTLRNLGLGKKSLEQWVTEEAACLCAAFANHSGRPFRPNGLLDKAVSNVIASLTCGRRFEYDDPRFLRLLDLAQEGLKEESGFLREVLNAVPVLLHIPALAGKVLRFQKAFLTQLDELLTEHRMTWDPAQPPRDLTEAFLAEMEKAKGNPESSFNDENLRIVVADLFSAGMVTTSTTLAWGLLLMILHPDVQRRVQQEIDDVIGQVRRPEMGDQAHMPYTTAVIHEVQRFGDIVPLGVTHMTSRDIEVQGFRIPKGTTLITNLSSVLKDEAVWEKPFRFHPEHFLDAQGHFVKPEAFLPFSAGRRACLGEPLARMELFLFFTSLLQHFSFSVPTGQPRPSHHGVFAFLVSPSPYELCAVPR
# [8] = Oral bioavailability in intranasally dosed New Zealand White rabbit at 100 mg/mL; assay type: ADME, organism-based, Oryctolagus cuniculus; details: in vivo, other: intranasal
# Summary of the method: (§3)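 Intranasal dosing in rabbit with 10 to 100 mg/mL dosing solutions, then plasma sampling from 5 min to 24 h. Reported values are Cmax, Tmax, and absolute bioavailability for each dosing-solution concentration.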
# hERG [9] = target: T2, hERG (Homo sapiens, UniProt Q12809); test: Inhibition of human ERG at 30 uM relative to control
# T2 sequence (Q12809 whole entry): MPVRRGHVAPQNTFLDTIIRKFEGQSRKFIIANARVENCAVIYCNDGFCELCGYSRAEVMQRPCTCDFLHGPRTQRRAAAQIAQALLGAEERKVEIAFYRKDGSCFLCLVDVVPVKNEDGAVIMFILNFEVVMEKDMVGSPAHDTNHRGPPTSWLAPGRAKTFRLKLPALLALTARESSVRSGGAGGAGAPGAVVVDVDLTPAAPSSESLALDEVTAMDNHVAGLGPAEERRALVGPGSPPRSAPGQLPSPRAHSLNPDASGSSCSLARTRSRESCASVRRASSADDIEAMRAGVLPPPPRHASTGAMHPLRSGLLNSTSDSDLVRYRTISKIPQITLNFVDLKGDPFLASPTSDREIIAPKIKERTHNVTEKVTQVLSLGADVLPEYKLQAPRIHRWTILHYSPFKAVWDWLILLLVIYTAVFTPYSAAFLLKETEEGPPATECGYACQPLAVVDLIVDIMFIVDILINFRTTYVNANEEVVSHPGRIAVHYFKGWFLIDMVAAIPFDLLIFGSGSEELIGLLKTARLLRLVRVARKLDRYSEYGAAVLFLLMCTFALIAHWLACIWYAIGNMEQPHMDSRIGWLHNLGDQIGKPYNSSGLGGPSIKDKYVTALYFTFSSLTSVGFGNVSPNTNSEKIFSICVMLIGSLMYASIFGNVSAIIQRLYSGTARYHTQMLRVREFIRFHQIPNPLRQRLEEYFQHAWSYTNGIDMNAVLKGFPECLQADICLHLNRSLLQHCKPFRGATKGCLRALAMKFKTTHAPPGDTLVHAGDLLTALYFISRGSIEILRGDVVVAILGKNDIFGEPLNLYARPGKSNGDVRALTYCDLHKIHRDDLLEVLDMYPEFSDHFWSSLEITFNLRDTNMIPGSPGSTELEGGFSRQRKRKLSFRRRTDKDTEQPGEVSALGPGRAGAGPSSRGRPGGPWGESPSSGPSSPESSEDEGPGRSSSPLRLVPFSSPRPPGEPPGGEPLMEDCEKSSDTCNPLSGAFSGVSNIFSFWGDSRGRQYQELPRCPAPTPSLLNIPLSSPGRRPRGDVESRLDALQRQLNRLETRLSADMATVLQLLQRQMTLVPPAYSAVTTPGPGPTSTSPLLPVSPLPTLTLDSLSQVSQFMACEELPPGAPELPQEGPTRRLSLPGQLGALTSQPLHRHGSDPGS
# [10] = Toxicity in sc dosed Sprague-Dawley rat after 10 days; assay type: organism-based; details: in vivo
# Summary of the method: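 Rats were dosed subcutaneously once daily for 10 days at 0.3, 3, 10 and 30 mg/kg/day and assessed for tolerability and signs of systemic toxicity.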
# [11] = Permeability from apical to basolateral side of human Caco2 cells; assay type: ADME, cell-based; details: Caco-2, read-out: permeability
# Rattus norvegicus [12] = test: Toxicity in Sprague-Dawley rat assessed as lesions in nasal olfactory epithelium at => 75 mg/mL administered intranasally for 7 days; assay type: organism-based; details: in vivo, inhaled_or_intranasal, 168 h; summary of the method: as §1
# [13] = Plasma concentration in intranasally dosed New Zealand White rabbit after 5 mins; assay type: ADME, organism-based, Oryctolagus cuniculus; details: inhaled or intranasal; summary of the method: as §3
# [14] = Plasma concentration in marmoset at 0.03 mg/kg, sc measured 15 to 105 mins post-dose; assay type: ADME, organism-based, Callithrix jacchus; set-up: dose 0.03 mg/kg, route subcutaneous; details: in vivo
# Summary of the method: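 Total plasma levels were measured in anesthetized marmosets given the antagonist SC at 0 min, sampled over the 15–105 min post-dose period. The animals also received repeated IV hαCGRP (10 μg/kg) challenges for the facial blood flow model.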
# Rattus norvegicus [15] = test: Toxicity in Sprague-Dawley rat assessed as erosion of olfactory epithelium at 175 mg/mL administered intranasally for 7 days; assay type: organism-based; details: in vivo, inhaled_or_intranasal, 168 h; summary of the method: as §1
# [16] = Reversal of CGRP-induced dilation of human intracranial arterial rings assessed as rightward shift of concentration-response curve after 30 mins by Schild plot analysis; assay type: functional; details: 0.5 h
# hERG [17] = target: T2, hERG; test: Inhibition of human ERG at 10 uM relative to control
# [18] = Reversal of CGRP-induced dilation of human intracranial arterial rings; assay type: functional
# Summary of the method: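 Ex vivo reversal protocol: vessels fully dilated with CGRP, then cumulative addition of antagonist in a 3-point concentration-response. EC50 (concentration giving 50% reversal) estimated by best fit, n = 4 vessels per compound.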
# Homo sapiens [19] = organism: Homo sapiens; test: Selectivity ratio for human CGRP receptor over adrenomedullin receptor-1 (unknown origin)
# Callithrix jacchus [20] = test: Inhibition of human alphaCGRP-induced increase in facial blood flow in marmoset at 0.03 mg/kg, sc administered 30 mins after human alphaCGRP-challenge measured 60 mins post-dose by laser Doppler flowmetric analysis relative to control; assay type: functional; details: route subcutaneous
# Summary of the method: (§4)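 Anesthetized marmosets received four IV hαCGRP challenges (10 μg/kg) at 45 min intervals (-30, 15, 60, 105 min) to raise facial blood flow, monitored by laser Doppler. Antagonist given SC at 0 min. The first challenge is the pre-dose vehicle baseline, and inhibition at each post-dose challenge is expressed against it.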
# Cytochrome P450 2C19 = Cytochrome P450 2C19 (Homo sapiens, UniProt P33261); test: Inhibition of CYP2C19 (unknown origin) expressed in baculovirus-infected insect cell microsomes assessed as 3-cyano-7-ethoxycoumarin conversion to 7-hydroxy-3-cyanocoumarin after 45 mins by fluorescence assay; assay type: ADME, Microsome
# Sequence of Cytochrome P450 2C19 (P33261 whole entry): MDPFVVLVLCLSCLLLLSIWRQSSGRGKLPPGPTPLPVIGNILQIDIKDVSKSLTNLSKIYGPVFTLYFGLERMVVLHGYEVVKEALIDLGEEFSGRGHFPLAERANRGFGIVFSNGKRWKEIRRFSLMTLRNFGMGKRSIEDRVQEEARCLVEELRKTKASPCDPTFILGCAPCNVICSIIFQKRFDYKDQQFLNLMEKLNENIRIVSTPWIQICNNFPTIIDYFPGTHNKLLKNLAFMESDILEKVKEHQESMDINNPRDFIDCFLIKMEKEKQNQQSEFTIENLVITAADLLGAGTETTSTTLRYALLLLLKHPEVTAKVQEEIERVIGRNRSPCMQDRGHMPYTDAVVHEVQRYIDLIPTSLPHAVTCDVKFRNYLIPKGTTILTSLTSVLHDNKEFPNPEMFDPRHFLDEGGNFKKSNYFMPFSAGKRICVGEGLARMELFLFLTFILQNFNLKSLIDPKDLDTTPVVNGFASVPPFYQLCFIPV
# [21] = Chemical degradation in succinate buffer at 40 mg/mL after 3 months at pH 6
# [22] = target: Calcitonin gene-related peptide type 1 receptor (Homo sapiens) (UniProt Q16602); test: Antagonist activity at CGRP receptor in human SK-N-MC cell membranes assessed as inhibition of CGRP-stimulated cAMP production; assay type: functional, cell-based
# Cytochrome P450 2C9 = Cytochrome P450 2C9 (Homo sapiens, UniProt P11712); test: Inhibition of CYP2C9 (unknown origin) expressed in baculovirus-infected insect cell microsomes assessed as 7-methoxy-4-trifluoromethylcoumarin conversion to 7-hydroxy-4-trifluoromethylcoumarin after 45 mins by fluorescence assay; assay type: ADME, Microsome
# Sequence of Cytochrome P450 2C9 (P11712 whole entry): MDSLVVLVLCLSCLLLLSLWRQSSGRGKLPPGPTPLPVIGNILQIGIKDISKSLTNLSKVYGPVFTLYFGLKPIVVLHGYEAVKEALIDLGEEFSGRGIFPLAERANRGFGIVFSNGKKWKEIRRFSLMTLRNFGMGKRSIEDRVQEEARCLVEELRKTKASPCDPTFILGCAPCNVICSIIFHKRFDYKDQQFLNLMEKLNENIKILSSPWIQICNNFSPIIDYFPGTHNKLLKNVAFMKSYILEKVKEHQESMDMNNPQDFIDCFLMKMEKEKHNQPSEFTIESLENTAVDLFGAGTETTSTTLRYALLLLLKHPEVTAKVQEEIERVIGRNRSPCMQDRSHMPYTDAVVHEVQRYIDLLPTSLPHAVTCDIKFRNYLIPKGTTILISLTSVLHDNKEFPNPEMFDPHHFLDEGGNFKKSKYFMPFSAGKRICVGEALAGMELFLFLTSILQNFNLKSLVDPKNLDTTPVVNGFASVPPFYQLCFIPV
# Cytochrome P450 3A4 [23] = target: T3, Cytochrome P450 3A4 (Homo sapiens, UniProt P08684); test: Inhibition of CYP3A4 (unknown origin) expressed in baculovirus-infected insect cell microsomes assessed as 7-benzyloxy-4-trifluoromethylcoumarin conversion to 7-hydroxy-4-trifluoromethylcoumarin after 20 mins by fluorescence assay; assay type: ADME, Microsome
# T3 sequence (P08684 whole entry): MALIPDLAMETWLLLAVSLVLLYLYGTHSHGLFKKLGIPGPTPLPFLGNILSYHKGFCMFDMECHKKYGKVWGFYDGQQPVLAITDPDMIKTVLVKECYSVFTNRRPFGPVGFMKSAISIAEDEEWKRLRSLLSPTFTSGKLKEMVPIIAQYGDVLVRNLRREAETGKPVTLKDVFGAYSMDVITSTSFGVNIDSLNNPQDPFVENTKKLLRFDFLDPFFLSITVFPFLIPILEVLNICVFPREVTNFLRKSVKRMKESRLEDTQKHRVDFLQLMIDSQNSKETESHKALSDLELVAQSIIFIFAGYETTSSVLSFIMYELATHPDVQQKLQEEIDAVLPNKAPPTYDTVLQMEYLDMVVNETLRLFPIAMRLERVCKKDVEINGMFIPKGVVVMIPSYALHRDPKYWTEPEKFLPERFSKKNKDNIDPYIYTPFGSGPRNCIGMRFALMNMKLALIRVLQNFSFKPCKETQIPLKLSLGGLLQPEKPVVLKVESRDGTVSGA
# Rattus norvegicus [24] = test: Toxicity in Sprague-Dawley rat assessed as single cell necrosis of respiratory epithelium at 175 mg/mL administered intranasally for 7 days; assay type: organism-based; details: in vivo, inhaled_or_intranasal, 168 h; summary of the method: as §1
# [25] = Aqueous solubility of the compound; assay type: physicochemical; details: buffer
# Summary of the method: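 Aqueous solubility of crystalline material, determined at pH 8.5 and at lower pH.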
# Rattus norvegicus [26] = test: Toxicity in Sprague-Dawley rat assessed as neutrophilic inflammation of respiratory epithelium at 175 mg/mL administered intranasally for 7 days; assay type: organism-based; details: in vivo, inhaled_or_intranasal, 168 h; summary of the method: as §1
# Homo sapiens [27] = organism: Homo sapiens; test: Selectivity ratio for human CGRP receptor over amylin receptor-3 (unknown origin)
# [28] = Oral bioavailability in cynomolgus monkey; assay type: ADME, organism-based, Macaca fascicularis; details: in vivo
# [29] = Oral bioavailability in intranasally dosed New Zealand White rabbit at 10 mg/mL; assay type: ADME, organism-based, Oryctolagus cuniculus; details: in vivo, other: intranasal; summary of the method: as §3
# Homo sapiens [30] = organism: Homo sapiens; test: Selectivity ratio for human CGRP receptor over human calcitonin receptor
# Callithrix jacchus [31] = test: Inhibition of human alphaCGRP-induced increase in facial blood flow in marmoset at 0.03 mg/kg, sc administered 30 mins after human alphaCGRP-challenge measured 15 mins post-dose by laser Doppler flowmetric analysis relative to control; assay type: functional; details: route subcutaneous; summary of the method: as §4
# [32] = Tmax in intranasally dosed New Zealand White rabbit; assay type: ADME, organism-based, Oryctolagus cuniculus; details: in vivo, inhaled or intranasal; summary of the method: as §3
# [33] = Oral bioavailability in mouse; assay type: ADME, organism-based; details: in vivo
# Cytochrome P450 3A4 [34] = target: T3, Cytochrome P450 3A4; test: Inhibition of CYP3A4 (unknown origin) expressed in baculovirus-infected insect cell microsomes assessed as benzoylresorufin conversion to resorufin metabolites after 45 mins by fluorescence assay; assay type: ADME, Microsome
# Rattus norvegicus [35] = test: Toxicity in Sprague-Dawley rat assessed as ulceration of olfactory epithelium at 175 mg/mL administered intranasally for 7 days; assay type: organism-based; details: in vivo, inhaled_or_intranasal, 168 h; summary of the method: as §1
# [36] = Permeability from basolateral to apical side of human Caco2 cells; assay type: ADME, cell-based; details: Caco-2, read-out: permeability
# Homo sapiens [37] = organism: Homo sapiens; test: Selectivity ratio for human CGRP receptor over amylin receptor-1 (unknown origin)
# [38] = Permeability of the compound by PAMPA; assay type: ADME
# [39] = Fraction unbound in human plasma; assay type: ADME, cell-free
# [40] = Subcutaneous bioavailability in sc dosed Sprague-Dawley rat; details: in vivo
# Homo sapiens [41] = organism: Homo sapiens; test: Selectivity ratio for human CGRP receptor over adrenomedullin receptor-2 (unknown origin)
# Callithrix jacchus [42] = test: Inhibition of human alphaCGRP-induced increase in facial blood flow in marmoset at 0.03 mg/kg, sc administered 30 mins after human alphaCGRP-challenge measured 105 mins post-dose by laser Doppler flowmetric analysis relative to control; assay type: functional; details: route subcutaneous; summary of the method: as §4
# [43] = Cmax in intranasally dosed New Zealand White rabbit; assay type: ADME, organism-based, Oryctolagus cuniculus; set-up: route nasal; details: in vivo, inhaled or intranasal; summary of the method: as §3
# Rattus norvegicus [44] = test: Toxicity in Sprague-Dawley rat assessed as lesions in respiratory epithelium at => 75 mg/mL administered intranasally for 7 days; assay type: organism-based; details: in vivo, inhaled_or_intranasal, 168 h; summary of the method: as §1
# Cytochrome P450 1A2 = target: T4, Cytochrome P450 1A2 (Homo sapiens, UniProt P05177); test: Inhibition of CYP1A2 (unknown origin) expressed in baculovirus-infected insect cell microsomes assessed as 3-cyano-7-ethoxycoumarin conversion to 7-hydroxy-3-cyanocoumarin after 45 mins by fluorescence assay; assay type: ADME, Microsome
# T4 sequence (P05177 whole entry): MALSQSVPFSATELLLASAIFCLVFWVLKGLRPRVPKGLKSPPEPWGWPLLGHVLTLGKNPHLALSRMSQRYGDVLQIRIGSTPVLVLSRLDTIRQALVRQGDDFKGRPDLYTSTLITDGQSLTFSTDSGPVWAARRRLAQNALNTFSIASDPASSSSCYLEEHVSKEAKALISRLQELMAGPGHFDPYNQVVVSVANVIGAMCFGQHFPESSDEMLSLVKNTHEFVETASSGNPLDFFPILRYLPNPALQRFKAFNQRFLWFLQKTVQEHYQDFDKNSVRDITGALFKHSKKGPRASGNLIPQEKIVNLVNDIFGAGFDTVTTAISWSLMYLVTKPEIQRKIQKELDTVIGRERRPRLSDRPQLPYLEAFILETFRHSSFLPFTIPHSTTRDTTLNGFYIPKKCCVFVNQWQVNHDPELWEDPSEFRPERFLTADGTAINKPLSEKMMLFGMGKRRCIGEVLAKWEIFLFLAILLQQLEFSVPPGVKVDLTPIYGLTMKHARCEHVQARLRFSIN
# [45] = Vasoconstriction of human coronary artery up to 10 uM; assay type: functional, tissue-based
smiles,measurement,setting,value
CNS(=O)(=O)Cc1ccc2[nH]cc(CCN(C)C)c2c1,Activity,[1],Dose-dependent effect
same,EC50,[1],280 nM
Cc1cc(C[C@@H](NC(=O)N2CCC(N3Cc4cccc(F)c4NC3=O)CC2)C(=O)N2CCC(N3CCCCC3)CC2)cc2cn[nH]c12,Activity,Rattus norvegicus [2],Toxic
same,Activity,Rattus norvegicus [3],Toxic
O=C(CN1C(=O)C2(CCCC2)NC[C@H]1c1cc(F)cc(F)c1)Nc1ccc2c(c1)C[C@@]1(C2)C(=O)Nc2ncccc21 [MK3207],Ki,[4],0.021 nM
Cc1cc(C[C@@H](NC(=O)N2CCC(c3cc4ccccc4[nH]c3=O)CC2)C(=O)N2CCN(C3CCN(C)CC3)CC2)cc2cn[nH]c12 [ZAVEGEPANT],Activity,Rattus norvegicus [5],Toxic
same,Ki,[6],0.023 nM
same,inhibition,[7],Dose-dependent effect
same,IC50,Cytochrome P450 2D6,> 40000 nM
same,bioavailability,[8],30%
same,inhibition at 30 µM,hERG [9],22%
same,MTD at 240 h,[10],30 mg/kg/day
same,Papp A→B,[11],1.6 ×10⁻⁶ cm/s
same,Activity,Rattus norvegicus [12],Toxic
same,concentration at 5 min,[13],> 10 nM
same,concentration,[14],25 nM
same,Activity,Rattus norvegicus [15],Toxic
same,Kb,[16],0.091 nM
same,inhibition at 10 µM,hERG [17],9.5%
same,EC50,[18],0.88 nM
same,Selectivity ratio,Homo sapiens [19],> 10000
same,inhibition in vivo at 0.03 mg/kg,Callithrix jacchus [20],80%
same,IC50,Cytochrome P450 2C19,> 40000 nM
same,"Degradation % at 2191.5 h, 40 mg/mL",[21],0.3%
same,Kb,[22],0.022 nM
same,IC50,Cytochrome P450 2C9,> 40000 nM
same,IC50,Cytochrome P450 3A4 [23],> 40000 nM
same,Activity,Rattus norvegicus [24],Toxic
same,Activity,Rattus norvegicus [2],Non-toxic
same,solubility,[25],> 300 mg/mL
same,Activity,Rattus norvegicus [26],Toxic
same,Selectivity ratio,Homo sapiens [27],> 10000
same,bioavailability,[28],0.3%
same,bioavailability,[29],13%
same,Selectivity ratio,Homo sapiens [30],> 10000
same,inhibition in vivo at 0.03 mg/kg,Callithrix jacchus [31],48%
same,Tmax,[32],15 min
same,bioavailability,[33],1.4%
same,IC50,Cytochrome P450 3A4 [34],24000 nM
same,Activity,Rattus norvegicus [35],Toxic
same,Activity,Rattus norvegicus [3],Non-toxic
same,Papp B→A,[36],1.6 ×10⁻⁶ cm/s
same,Selectivity ratio,Homo sapiens [37],> 10000
same,permeability,[38],impermeable
same,fraction unbound,[39],0.37
same,bioavailability,[40],82%
same,Selectivity ratio,Homo sapiens [41],> 10000
same,inhibition in vivo at 0.03 mg/kg,Callithrix jacchus [42],70%
same,Cmax,[43],120 nM
same,Activity,Rattus norvegicus [44],Toxic
same,IC50,Cytochrome P450 1A2,> 40000 nM
same,Activity,[45],inactive

# Source: ChEMBL document CHEMBL2396632 (Bioorg Med Chem Lett, 2013)
